Reference: ChEMBL document CHEMBL1144212, “Design and synthesis of 3-pyrazolyl-thiophene, thieno[2,3-d]pyrimidines as new bioactive and pharmacological activities” (Bioorg Med Chem Lett, 2008)

What follows are compounds tested on Fusarium equiseti (assay: Antifungal activity against Fusarium equiseti (Corda) Sacc after 48 hrs by poisoned-food technique). Details: not given.
Type: functional
Set-up: concentration or dose not given beside the values
In the case of `CCOC(=O)c1sc(N)c(C(=O)NNC=O)c1C`, the inhibition was 65.6%. Work on `CCOC(=O)c1sc(N)c(C(=O)NNc2nc(C)cs2)c1C` yielded an inhibition of 43.8%. `CCOC(=O)c1sc(N)c(C(=O)N2NC(=O)CC2=O)c1C` was tested, and the inhibition was 40%. Work on `CCOC(=O)c1sc2[nH]c(=S)n(N)c(=O)c2c1C` yielded an inhibition of 47.6%.

These compounds were tested on Rattus norvegicus (assay: Antiinflammatory activity against carrageenan-induced albino rat hind paw edema model assessed as edema rate at 15 mg/kg, po administered 1 hr before carrageenan challenge measured after 3 hrs). Details: not given.
Type: functional
In short: (§1)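 Albino rats of both sexes were fasted 18 h, five per group. Dosing was 15 mg/kg orally as an aqueous suspension (tween-80/water vehicle), 1 h before subplantar 0.1 mL 1% w/v carrageenin in the left hind paw. Paw volume was measured by mercury plethysmometer before injection, then hourly for 4 h. Edema rate = (Vt − Vo)/Vo.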
`CCOC(=O)c1sc(N)c(C(=O)n2nc(C)cc2C)c1C` showed an Activity of 8.46%. `CCOC(=O)c1sc(N)c(C(=O)NNC=O)c1C` showed an Activity of -29.58%. Work on `CCOC(=O)c1sc(N)c(C(=O)NNc2nc(C)cs2)c1C` yielded an Activity of -25.33%. For `CCOC(=O)c1sc(N)c(C(=O)N2NC(=O)CC2=O)c1C`, the Activity was -20.9%. Work on `CCOC(=O)c1sc2[nH]c(=S)n(N)c(=O)c2c1C` yielded an Activity of -10.58%.

Each compound was assayed on Mus musculus (assay: Analgesic activity in Swiss albino mouse at 20 mg/kg, po assessed as reaction time after 30 mins by hot plate method). Details: not given.
Type: functional
In short: (§2)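 Swiss albino mice of both sexes (25–30 g), kept at 22 °C on a 12 h light/dark cycle, in groups of five. Given 20 mg/kg orally as an aqueous suspension; aspirin reference at 20 mg/kg orally. Hot plate at 53 °C. Reaction time (placement to hind-paw licking or jumping) was taken before dosing and at 15, 30, 60 and 90 min; 60 s cut-off.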
`CCOC(=O)c1sc(N)c(C(=O)n2nc(C)cc2C)c1C` was tested, and the Activity was 7.72 s. Compound `CCOC(=O)c1sc(N)c(C(=O)NNC=O)c1C` has an Activity of 6.08 s. In the case of `CCOC(=O)c1sc(N)c(C(=O)NNc2nc(C)cs2)c1C`, the Activity was 6.68 s. Compound `CCOC(=O)c1sc(N)c(C(=O)N2NC(=O)CC2=O)c1C` has an Activity of 10.22 s. `CCOC(=O)c1sc2[nH]c(=S)n(N)c(=O)c2c1C` showed an Activity of 6.6 s. With `CC(=O)Oc1ccccc1C(=O)O` [ASPIRIN] the Activity was 6.66 s.

The compounds below were run on Rattus norvegicus (assay: Gastrointestinal toxicity in carrageenan-induced albino rat hind paw edema model assessed as induction of ulcerogenicity at 15 mg/kg, po). Details: in vivo.
Type: organism-based
Set-up: dose 15 mg/kg, route oral
For `CCOC(=O)c1sc(N)c(C(=O)n2nc(C)cc2C)c1C`, the Activity was “Non-toxic”. With `CCOC(=O)c1sc(N)c(C(=O)N2NC(=O)CC2=O)c1C` the Activity was “Non-toxic”.

Each compound was assayed on Mus musculus (assay: Analgesic activity in Swiss albino mouse at 20 mg/kg, po assessed as reaction time after 60 mins by hot plate method). Details: not given.
Type: functional
In short: as §2
`CCOC(=O)c1sc(N)c(C(=O)n2nc(C)cc2C)c1C` showed an Activity of 7.62 s. For `CCOC(=O)c1sc(N)c(C(=O)NNC=O)c1C`, the Activity was 6.9 s. In the case of `CCOC(=O)c1sc(N)c(C(=O)NNc2nc(C)cs2)c1C`, the Activity was 6.46 s. Work on `CCOC(=O)c1sc(N)c(C(=O)N2NC(=O)CC2=O)c1C` yielded an Activity of 12.42 s. Compound `CCOC(=O)c1sc2[nH]c(=S)n(N)c(=O)c2c1C` has an Activity of 7.24 s. `CC(=O)Oc1ccccc1C(=O)O` [ASPIRIN] gave an Activity of 6.56 s.

These compounds were tested on Mus musculus (assay: Analgesic activity in Swiss albino mouse at 20 mg/kg, po assessed as reaction time after 90 mins by hot plate method). Details: not given.
Type: functional
In short: as §2
`CCOC(=O)c1sc(N)c(C(=O)n2nc(C)cc2C)c1C` showed an Activity of 9.78 s. With `CCOC(=O)c1sc(N)c(C(=O)NNC=O)c1C` the Activity was 4.84 s. `CCOC(=O)c1sc(N)c(C(=O)NNc2nc(C)cs2)c1C` gave an Activity of 4.7 s. Compound `CCOC(=O)c1sc(N)c(C(=O)N2NC(=O)CC2=O)c1C` has an Activity of 10.68 s. `CCOC(=O)c1sc2[nH]c(=S)n(N)c(=O)c2c1C` was tested, and the Activity was 7.16 s. In the case of `CC(=O)Oc1ccccc1C(=O)O` [ASPIRIN], the Activity was 7.78 s.

The compounds below were run on Rattus norvegicus (assay: Antiinflammatory activity against carrageenan-induced albino rat hind paw edema model assessed as edema rate at 15 mg/kg, po administered 1 hr before carrageenan challenge measured after 2 hrs). Details: not given.
Type: functional
In short: as §1
Compound `CCOC(=O)c1sc(N)c(C(=O)n2nc(C)cc2C)c1C` has an Activity of 7.88%. For `CCOC(=O)c1sc(N)c(C(=O)NNC=O)c1C`, the Activity was -38.2%. Compound `CCOC(=O)c1sc(N)c(C(=O)NNc2nc(C)cs2)c1C` has an Activity of -37.17%. For `CCOC(=O)c1sc(N)c(C(=O)N2NC(=O)CC2=O)c1C`, the Activity was -31.04%. Work on `CCOC(=O)c1sc2[nH]c(=S)n(N)c(=O)c2c1C` yielded an Activity of -14.54%.

Each compound was assayed on Rattus norvegicus (assay: Antiinflammatory activity against carrageenan-induced albino rat hind paw edema model at 15 mg/kg, po administered 1 hr before carrageenan challenge measured after 1 hr relative to indomethacin). Details: not given.
Type: functional
Work on `CCOC(=O)c1sc(N)c(C(=O)n2nc(C)cc2C)c1C` yielded an Activity of -7.27%. For `CCOC(=O)c1sc(N)c(C(=O)NNC=O)c1C`, the Activity was 144.25%. In the case of `CCOC(=O)c1sc(N)c(C(=O)NNc2nc(C)cs2)c1C`, the Activity was 127.23%. With `CCOC(=O)c1sc(N)c(C(=O)N2NC(=O)CC2=O)c1C` the Activity was 74.8%. `CCOC(=O)c1sc2[nH]c(=S)n(N)c(=O)c2c1C` showed an Activity of 85.09%.

The compounds below were run on Rattus norvegicus (assay: Antiinflammatory activity against carrageenan-induced albino rat hind paw edema model at 15 mg/kg, po administered 1 hr before carrageenan challenge measured after 3 hrs relative to indomethacin). Details: not given.
Type: functional
With `CCOC(=O)c1sc(N)c(C(=O)n2nc(C)cc2C)c1C` the Activity was 25.38%. Work on `CCOC(=O)c1sc(N)c(C(=O)NNC=O)c1C` yielded an Activity of 88.75%. `CCOC(=O)c1sc(N)c(C(=O)NNc2nc(C)cs2)c1C` gave an Activity of 75.99%. `CCOC(=O)c1sc(N)c(C(=O)N2NC(=O)CC2=O)c1C` was tested, and the Activity was 65.5%. `CCOC(=O)c1sc2[nH]c(=S)n(N)c(=O)c2c1C` showed an Activity of 31.74%.

Each compound was assayed on Bacillus cereus (assay: Antibacterial activity against Bacillus cereus BTCC19 after 48 hrs by disc diffusion method). Details: not given.
Type: functional
In short: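 Disc diffusion on nutrient agar. Compounds were dissolved in DMF at 1 mg/mL, applied per disc. Inhibition zones (mm) were read after 48 h at 28 °C. DMF alone was the negative control; ampicillin was the reference.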
`CCOC(=O)c1sc(N)c(C(=O)NNC=O)c1C` showed a zone of inhibition of 33 mm. With `CCOC(=O)c1sc(N)c(C(=O)NNc2nc(C)cs2)c1C` the zone of inhibition was 31 mm. In the case of `CCOC(=O)c1sc(N)c(C(=O)N2NC(=O)CC2=O)c1C`, the zone of inhibition was 9 mm. Compound `CCOC(=O)c1sc2[nH]c(=S)n(N)c(=O)c2c1C` has a zone of inhibition of 19 mm. For `CC1(C)S[C@@H]2[C@H](NC(=O)[C@H](N)c3ccccc3)C(=O)N2[C@H]1C(=O)O` [AMPICILLIN], the zone of inhibition was 21 mm.

What follows are compounds tested on Rattus norvegicus (assay: Antiinflammatory activity against carrageenan-induced albino rat hind paw edema model assessed as edema rate at 15 mg/kg, po administered 1 hr before carrageenan challenge measured after 1 hr). Details: not given.
Type: functional
In short: as §1
Compound `CCOC(=O)c1sc(N)c(C(=O)n2nc(C)cc2C)c1C` has an Activity of 2.58%. `CCOC(=O)c1sc(N)c(C(=O)NNC=O)c1C` gave an Activity of -51.18%. In the case of `CCOC(=O)c1sc(N)c(C(=O)NNc2nc(C)cs2)c1C`, the Activity was -45.14%. `CCOC(=O)c1sc(N)c(C(=O)N2NC(=O)CC2=O)c1C` showed an Activity of -26.54%. `CCOC(=O)c1sc2[nH]c(=S)n(N)c(=O)c2c1C` was tested, and the Activity was -30.19%.

The compounds below were run on Shigella dysenteriae (assay: Antibacterial activity against Shigella dysenteriae AE 14396 after 48 hrs by disc diffusion method). Details: read-out: MIC.
Type: functional
For `CCOC(=O)c1sc(N)c(C(=O)NNC=O)c1C`, the zone of inhibition was 30 µg/mL. With `CCOC(=O)c1sc(N)c(C(=O)NNc2nc(C)cs2)c1C` the zone of inhibition was 28 µg/mL. With `CCOC(=O)c1sc(N)c(C(=O)N2NC(=O)CC2=O)c1C` the zone of inhibition was 12 µg/mL. Compound `CCOC(=O)c1sc2[nH]c(=S)n(N)c(=O)c2c1C` has a zone of inhibition of 18 µg/mL. Compound `CC1(C)S[C@@H]2[C@H](NC(=O)[C@H](N)c3ccccc3)C(=O)N2[C@H]1C(=O)O` [AMPICILLIN] has a zone of inhibition of 30 µg/mL.

What follows are compounds tested on Rattus norvegicus (assay: Antiinflammatory activity against carrageenan-induced albino rat hind paw edema model at 15 mg/kg, po administered 1 hr before carrageenan challenge measured after 4 hrs relative to indomethacin). Details: not given.
Type: functional
For `CCOC(=O)c1sc(N)c(C(=O)n2nc(C)cc2C)c1C`, the Activity was 0.61%. `CCOC(=O)c1sc(N)c(C(=O)NNC=O)c1C` was tested, and the Activity was 76.17%. In the case of `CCOC(=O)c1sc(N)c(C(=O)NNc2nc(C)cs2)c1C`, the Activity was 64.52%. With `CCOC(=O)c1sc(N)c(C(=O)N2NC(=O)CC2=O)c1C` the Activity was 65.27%. Compound `CCOC(=O)c1sc2[nH]c(=S)n(N)c(=O)c2c1C` has an Activity of 59.99%.

These compounds were tested on Salmonella typhi (assay: Antibacterial activity against Salmonella typhi AE 14612 after 48 hrs by disc diffusion method). Details: Salmonella enterica, read-out: MIC.
Type: functional, Salmonella enterica subsp. enterica serovar Typhi
Work on `CCOC(=O)c1sc(N)c(C(=O)NNC=O)c1C` yielded a zone of inhibition of 34 µg/mL. `CCOC(=O)c1sc(N)c(C(=O)NNc2nc(C)cs2)c1C` showed a zone of inhibition of 29 µg/mL. `CCOC(=O)c1sc(N)c(C(=O)N2NC(=O)CC2=O)c1C` showed a zone of inhibition of 15 µg/mL. `CCOC(=O)c1sc2[nH]c(=S)n(N)c(=O)c2c1C` gave a zone of inhibition of 17 µg/mL. `CC1(C)S[C@@H]2[C@H](NC(=O)[C@H](N)c3ccccc3)C(=O)N2[C@H]1C(=O)O` [AMPICILLIN] was tested, and the zone of inhibition was 24 µg/mL.

What follows are compounds tested on Rattus norvegicus (assay: Antiinflammatory activity against carrageenan-induced albino rat hind paw edema model assessed as edema rate at 15 mg/kg, po administered 1 hr before carrageenan challenge measured after 4 hrs). Details: not given.
Type: functional
In short: as §1
In the case of `CCOC(=O)c1sc(N)c(C(=O)n2nc(C)cc2C)c1C`, the Activity was -0.25%. `CCOC(=O)c1sc(N)c(C(=O)NNC=O)c1C` was tested, and the Activity was -31.32%. For `CCOC(=O)c1sc(N)c(C(=O)NNc2nc(C)cs2)c1C`, the Activity was -26.53%. Work on `CCOC(=O)c1sc(N)c(C(=O)N2NC(=O)CC2=O)c1C` yielded an Activity of -26.84%. `CCOC(=O)c1sc2[nH]c(=S)n(N)c(=O)c2c1C` gave an Activity of -24.67%.

What follows are compounds tested on Rattus norvegicus (assay: Antiinflammatory activity against carrageenan-induced albino rat hind paw edema model at 15 mg/kg, po administered 1 hr before carrageenan challenge measured after 2 hrs relative to indomethacin). Details: not given.
Type: functional
Compound `CCOC(=O)c1sc(N)c(C(=O)n2nc(C)cc2C)c1C` has an Activity of 19.8%. Work on `CCOC(=O)c1sc(N)c(C(=O)NNC=O)c1C` yielded an Activity of 96%. For `CCOC(=O)c1sc(N)c(C(=O)NNc2nc(C)cs2)c1C`, the Activity was 93.42%. In the case of `CCOC(=O)c1sc(N)c(C(=O)N2NC(=O)CC2=O)c1C`, the Activity was 78.01%. For `CCOC(=O)c1sc2[nH]c(=S)n(N)c(=O)c2c1C`, the Activity was 36.54%.
